# Where “and” joins values, the source holds several entries; their conditions need not be identical. Identical values can stand only once.
# What was measured:
# [1] = test system: Caco-2; assay: Genistein conjugate metabolite excretion from Caco-2; type: in vitro ADME, human
# [2] = test system: genistein conjugative metabolism; assay: Genistein conjugative metabolism; type: in vitro ADME, human
# [3] = test system: MRP2 and/or MRP3; assay: Net CDF uptake into Caco-2 grown on 24-well plates after CDFA exposure; type: cell-based, human; settings: 100 μM compound, 30 min with 5 μM CDFA, cells on plastic
# [4] = biological target: MRP2 (Homo sapiens, UniProt Q92887); assay: CDF directional; type: cell-based
# [5] = test system: esterase-mediated conversion of CDFA to CDF; assay: CDFA hydrolysis to CDF by Caco-2 cells; type: cell-based, human; settings: 100 μM compound
# How it was run: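 Caco-2 cells from ATCC, used at passages 35–55, grown in DMEM with 10% FBS, 1% non-essential amino acids, 1 mM sodium pyruvate and 2 mM L-glutamine at 37°C in 5% CO2. CDFA was taken from a 5 mM stock in 1:1 DMSO:ethanol. CDF formation was expressed as specific activity per mg protein under initial-rate conditions, N = 3 per condition.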
# [6] = test system: Caco-2; assay: Lucifer yellow permeability in Caco-2; type: in vitro ADME, human; settings: control vs in the presence of 50 μM glyceollin
# MRP2, sequence (Q92887 whole entry): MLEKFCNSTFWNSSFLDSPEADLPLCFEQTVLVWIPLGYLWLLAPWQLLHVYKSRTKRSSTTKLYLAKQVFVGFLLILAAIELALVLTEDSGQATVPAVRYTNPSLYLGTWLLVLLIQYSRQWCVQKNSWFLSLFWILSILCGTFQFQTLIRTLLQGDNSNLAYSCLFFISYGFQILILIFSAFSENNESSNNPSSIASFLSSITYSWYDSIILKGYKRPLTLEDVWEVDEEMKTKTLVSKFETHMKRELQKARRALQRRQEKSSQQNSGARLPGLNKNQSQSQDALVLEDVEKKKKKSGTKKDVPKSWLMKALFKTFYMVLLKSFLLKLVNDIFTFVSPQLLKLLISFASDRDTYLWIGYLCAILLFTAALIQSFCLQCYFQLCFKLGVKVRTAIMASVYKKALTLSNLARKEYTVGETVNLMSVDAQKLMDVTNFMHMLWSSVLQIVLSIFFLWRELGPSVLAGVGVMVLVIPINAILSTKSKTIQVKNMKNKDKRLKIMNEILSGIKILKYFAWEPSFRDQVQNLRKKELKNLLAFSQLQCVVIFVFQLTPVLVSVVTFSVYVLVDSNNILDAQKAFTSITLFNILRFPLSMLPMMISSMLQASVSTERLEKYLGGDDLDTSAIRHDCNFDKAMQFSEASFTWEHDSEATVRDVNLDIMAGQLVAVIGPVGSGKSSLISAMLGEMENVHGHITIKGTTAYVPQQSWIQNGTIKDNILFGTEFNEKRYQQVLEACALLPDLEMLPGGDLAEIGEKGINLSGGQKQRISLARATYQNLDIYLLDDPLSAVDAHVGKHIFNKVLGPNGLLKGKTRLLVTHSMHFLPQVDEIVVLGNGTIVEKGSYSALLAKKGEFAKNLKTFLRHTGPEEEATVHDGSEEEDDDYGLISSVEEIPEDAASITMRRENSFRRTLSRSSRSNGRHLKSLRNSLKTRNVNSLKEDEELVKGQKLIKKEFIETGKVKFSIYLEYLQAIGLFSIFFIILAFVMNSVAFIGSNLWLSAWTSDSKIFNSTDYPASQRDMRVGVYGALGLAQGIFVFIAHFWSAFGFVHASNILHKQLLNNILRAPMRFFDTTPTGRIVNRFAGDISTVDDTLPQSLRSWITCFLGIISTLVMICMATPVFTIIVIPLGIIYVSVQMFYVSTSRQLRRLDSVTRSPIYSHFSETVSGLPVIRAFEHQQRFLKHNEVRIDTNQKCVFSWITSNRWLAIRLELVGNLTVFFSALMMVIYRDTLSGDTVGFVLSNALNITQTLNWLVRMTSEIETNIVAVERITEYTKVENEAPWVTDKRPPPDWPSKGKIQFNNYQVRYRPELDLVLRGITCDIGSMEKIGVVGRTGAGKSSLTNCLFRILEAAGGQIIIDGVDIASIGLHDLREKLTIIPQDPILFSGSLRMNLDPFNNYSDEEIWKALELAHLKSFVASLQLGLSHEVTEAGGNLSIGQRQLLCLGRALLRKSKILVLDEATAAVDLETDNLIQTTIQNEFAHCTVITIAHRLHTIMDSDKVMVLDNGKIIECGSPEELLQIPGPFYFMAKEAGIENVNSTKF
compound,measurement,setting,value
glyceollin,apical metabolite excretion rate,[1],6.5 ± 0.61 × 10^-5 nmoles/sec
same,intracellular genistein conjugates,[2]; Caco-2,9 ± 2.7 pmoles/filter
CN(C)C(=O)CCSC(SCCC(=O)O)c1cccc(/C=C/c2ccc3ccc(Cl)cc3n2)c1 (stereo not drawn) [MK-571],CDF uptake,[3],significant reduction
same,CDF AB directional transport,[4]; 100 μM compound vs control,statistically significant increase
same,CDF BA directional transport,[4]; 100 μM compound vs control,statistically significant reduction
same,CDF cell concentration at the conclusion of the 2-hour incubation,"[4]; 100 μM compound, both transport directions",reduced
same,IC50 for reduction of CDF BA/AB permeability ratio,"[4]; 10, 30 or 100 μM compound",22 µM
same,rate of esterase-mediated conversion of CDFA to CDF,[5],did not alter
same,CDFA hydrolysis specific activity (initial rate),"[5]; 5 μM CDFA, control 6.0",8.5 nM/min/mg protein
"5 (and 6)-Carboxy-2′,7′-dichloroflourescein [CDF]","CDF permeability, BA direction vs. AB direction","[4]; control conditions, no inhibitor",3.7 ± 0.36 fold
O=c1c(-c2ccc(O)cc2)coc2cc(O)cc(O)c12 [genistein],"fraction of genistein metabolized to conjugates (Fm), average","[2]; control vs 30 μM glyceollin, average of two experiments",47% ± 10.5% and 47%
Lucifer yellow,lucifer yellow permeability,[6],0.13 ± 0.035 × 10^-5 cm/s

# — paper PMC4761526 (Journal of pharmaceutical sciences, 2016)
